Measured values reported in PMC7226180 (Cancer Science, 2020).
Like-named read-outs stand apart in the source and are kept apart here. Marks after values point to notes of the source that are not given here.

Columns and labels:
ES‐2 = test: cells; type: cell-based; conditions: Homo sapiens, ES-2, 144 h, read-out: Proliferation inhibition IC50 (mean ± SD)
[1] = system: ER/progesterone receptor+/HER2− advanced breast cancer; conditions: women, LY2835219 plus anastrozole or letrozole; cited from earlier work
MCF‐7 = test: cells; type: cell-based; conditions: Homo sapiens, MCF7, 144 h, read-out: Proliferation inhibition IC50 (mean ± SD)
Calu‐3 = test: cells; type: cell-based; conditions: Homo sapiens, Calu-3, 144 h, read-out: Proliferation inhibition IC50 (mean ± SD)
CDK3 = CDK3 (Homo sapiens, UniProt Q00526); test: Enzymatic profiling, LANCE Ultra assay; type: biochemical
T‐47D = test: cells; type: cell-based; conditions: Homo sapiens, T47D, 144 h, read-out: Proliferation inhibition IC50 (mean ± SD)
MCF‐7 xenograft = test: MCF‐7 s.c. human tumor xenograft; type: in vivo, BALB/c nude mice; conditions: 50 mg/kg; for TGI: MCF‐7 s.c. xenograft, i.g., QD 21 d; for Mean tumor size: MCF‐7 xenograft, day 20 (vehicle 703 mm^3)
MCF‐7/ARO = test: cells; type: cell-based; conditions: 144 h, read-out: Proliferation inhibition IC50 (mean ± SD)
SW620 = test: cells; type: cell-based; conditions: Homo sapiens, SW-620, 144 h, read-out: Proliferation inhibition IC50 (mean ± SD)
[2] = system: U87‐MG‐Luc human glioblastoma; test: U87‐MG‐Luc human glioblastoma orthotopic model; type: in vivo, female BALB/c nude mice; conditions: for Median survival time (mean ± SEM): 75 mg/kg (vehicle 30 ± 1 d); for Increase life span: 75 mg/kg, compared with vehicle
Outline: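 Female BALB/c nude mice, 6–8 weeks old, received 3 × 10⁵ U87-MG-Luc cells with 20% Matrigel. Cells were injected slowly into a skull hole about 2 mm right of the anterior fontanel and 1 mm ahead of the coronal. On day 8, mice were randomized by bioluminescence and dosed orally once daily. Survival was followed by Kaplan–Meier; life-span increase is relative to vehicle, with P by comparison to vehicle.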

A549 = test: cells; type: cell-based; conditions: Homo sapiens, A549, 144 h, read-out: Proliferation inhibition IC50 (mean ± SD)
MCF‐7 cells = test: Senescence assay; type: cell-based; conditions: MCF‐7, 12‐day exposure, dose‐dependent
Outline: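 MCF-7 cells grown at 37°C, 5% CO₂ in DMEM or RPMI-1640 with 10% FBS. Seeded in 6-well plates and exposed to the test compound at the indicated concentrations, or vehicle, for 12 days. Then stained with SA-β-galactosidase staining solution following the kit instructions. Stocks were 10 mmol/L in DMSO.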

U87‐MG xenograft = test: U87‐MG s.c. human tumor xenograft; type: in vivo, BALB/c nude mice; conditions: i.g., QD 18 d, 50 mg/kg
HepG2 = test: cells; type: cell-based; conditions: Homo sapiens, HepG2, 144 h, read-out: Proliferation inhibition IC50 (mean ± SD)
Colo‐205 xenograft = test: Colo‐205 s.c. human tumor xenograft; type: in vivo, BALB/c nude mice; conditions: Colo‐205 s.c. xenograft, i.g., QD 14 d, 50 mg/kg
breast cancer = conditions: cited from earlier work
LN‐18 = test: cells; type: cell-based; conditions: Homo sapiens, LN-18, 144 h, read-out: Proliferation inhibition IC50 (mean ± SD)
in vivo = test: in vivo; parameters: species or system female BALB/c nude mice
MCF‐7/ARO xenograft = test: MCF‐7/ARO s.c. human tumor xenograft, single agents; type: in vivo, BALB/c nude mice; conditions: MCF‐7/ARO s.c. xenograft, i.g., QD 21 d, 150 mg/kg
MV4‐11 xenograft = test: MV4‐11 s.c. human tumor xenograft; type: in vivo, BALB/c nude mice; conditions: MV4‐11 s.c. xenograft, i.g., QD 20 d, 50 mg/kg
[3] = system: Rb^Ser780 phosphorylation in MCF‐7 cells; test: Western blot of Rb, p‐Rb Ser780 and cyclin D1; type: cell-based; conditions: MCF‐7, 24 h; for Rb^Ser780 phosphorylation and total Rb protein levels: dose‐dependent
Outline: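 MCF-7 cells were treated with a range of test compound concentrations for 24 h, then lysed in buffer containing phosphatase inhibitors. Lysates were separated, transferred and probed for Rb, p-Rb Ser780 and cyclin D, with β-tubulin or β-actin as loading controls. Bands were detected by HRP luminol chemiluminescence.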

MV‐4‐11 = test: cells; type: cell-based; conditions: Homo sapiens, MV4-11, 144 h, read-out: Proliferation inhibition IC50 (mean ± SD)
[4] = system: ER+ metastatic breast cancer; conditions: patients, cited from earlier work
[5] = system: recurrent Rb‐positive glioblastoma; conditions: adult patients, phase II trial; cited from earlier work
[6] = female, BALB/c nude, mouse, in vivo, 75 mg/kg

Sequence of CDK3 (Q00526 whole entry): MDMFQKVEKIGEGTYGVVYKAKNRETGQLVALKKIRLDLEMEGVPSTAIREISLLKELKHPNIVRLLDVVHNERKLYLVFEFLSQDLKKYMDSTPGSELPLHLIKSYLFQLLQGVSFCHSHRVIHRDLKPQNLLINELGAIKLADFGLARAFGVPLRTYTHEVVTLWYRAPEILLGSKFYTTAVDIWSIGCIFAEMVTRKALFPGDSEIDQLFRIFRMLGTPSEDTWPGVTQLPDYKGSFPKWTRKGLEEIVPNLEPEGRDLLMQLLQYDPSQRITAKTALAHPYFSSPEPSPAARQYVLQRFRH
Sequence of CDK3 (P24864 whole entry, further chain): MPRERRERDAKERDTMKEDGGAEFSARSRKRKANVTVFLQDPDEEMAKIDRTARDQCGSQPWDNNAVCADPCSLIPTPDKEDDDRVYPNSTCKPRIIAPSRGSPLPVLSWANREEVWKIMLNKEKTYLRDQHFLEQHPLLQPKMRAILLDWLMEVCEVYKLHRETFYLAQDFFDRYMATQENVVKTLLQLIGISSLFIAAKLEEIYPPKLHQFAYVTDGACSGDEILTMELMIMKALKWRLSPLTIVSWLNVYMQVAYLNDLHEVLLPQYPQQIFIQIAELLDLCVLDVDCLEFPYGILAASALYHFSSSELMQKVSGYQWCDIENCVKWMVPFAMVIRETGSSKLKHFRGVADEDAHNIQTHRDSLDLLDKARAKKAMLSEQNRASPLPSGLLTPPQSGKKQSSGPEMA

SMILES: CCN1CCN(Cc2ccc(Nc3ncc(F)c(-c4cc(F)c5nc(C)n(C(C)C)c5c4)n3)nc2)CC1 [LY2835219, abemaciclib]
- IC50 (ES‐2): 27.8 ± 10.3 nM
- Objective response rate and PFS [1]: significantly improved
- IC50 (MCF‐7): 218 ± 8.7 nM
- IC50 (Calu‐3): 1000 ± 30 nM
- IC50 (CDK3): 482 nM
- IC50 (T‐47D): 672 ± 119 nM
- TGI (MCF‐7 xenograft): 114%
- Mean tumor size (MCF‐7 xenograft): 94 mm^3
- IC50 (MCF‐7/ARO): 327 ± 43.8 nM
- IC50 (SW620): 283 ± 42.7 nM
- Median survival time (mean ± SEM) [2]: 42 ± 2 days
- Increase life span [2]: 40.00%
- IC50 (A549): 264 ± 28.4 nM
- Cell senescence (SA‐β‐gal staining) (MCF‐7 cells): could induce cell senescence
- TGI (U87‐MG xenograft): 131^**,## %
- IC50 (HepG2): 82.3 ± 20.4 nM
- TGI (Colo‐205 xenograft): 82^** %
- PFS (breast cancer; LY2835219 plus fulvestrant): 16.4 months
- IC50 (LN‐18): 244 ± 3 nM
- Levels in the plasma and brain compared with SPH3643 (in vivo; 24 hours after the final dose): markedly lower
- Kp at 1.5 h (in vivo; [6]): 0.26 ± 0.13
- Kp at 24 h (in vivo; [6]): 0.27 ± 0.08
- TGI (MCF‐7/ARO xenograft): 67^** %
- TGI (MV4‐11 xenograft): 54^**, # %
- Expression of cyclin D1 [3]: without significantly altering
- Rb^Ser780 phosphorylation and total Rb protein levels [3]: significant decrease
- IC50 (MV‐4‐11): 79.8 ± 35.3 nM

SMILES: N#Cc1ccc(C(c2ccc(C#N)cc2)n2cncn2)cc1 [Letrozole, letrozole]
- Disease‐free survival ([4]; letrozole single‐agent treatment): 10.2 months

SMILES: CC(=O)c1c(C)c2cnc(Nc3ccc(N4CCNCC4)cn3)nc2n(C2CCCC2)c1=O [Palbociclib, palbociclib]
- IC50 (ES‐2): 53.4 ± 1.3 nM
- Single‐agent efficacy [5]: failed to achieve
- IC50 (Calu‐3): > 10000 nM
- IC50 (T‐47D): 1120 ± 686 nM
- TGI (MCF‐7 xenograft): 84%
- Mean tumor size (MCF‐7 xenograft): 256 mm^3
- IC50 (MCF‐7/ARO): 374 ± 48.7 nM
- IC50 (SW620): 268 ± 36.8 nM
- Median survival time (mean ± SEM) [2]: 35 ± 10 days
- Increase life span [2]: 16.67%
- Disease‐free survival ([4]; palbociclib together with letrozole): 20.2 months
- IC50 (A549): 795 ± 34.5 nM
- Cell senescence (SA‐β‐gal staining) (MCF‐7 cells): could induce cell senescence
- TGI (U87‐MG xenograft): 96^** %
- IC50 (HepG2): 60.6 ± 9 nM
- TGI (Colo‐205 xenograft): 93^** %
- IC50 (LN‐18): 112 ± 25.6 nM
- TGI (MCF‐7/ARO xenograft): 67^** %
- TGI (MV4‐11 xenograft): 68^** %
- Expression of cyclin D1 [3]: without significantly altering
- Rb^Ser780 phosphorylation and total Rb protein levels [3]: significant decrease
- IC50 (MV‐4‐11): 43.1 ± 9.5 nM

SMILES: C[C@]12CC[C@@H]3c4ccc(O)cc4C[C@@H](CCCCCCCCC[S+]([O-])CCCC(F)(F)C(F)(F)F)[C@H]3[C@@H]1CC[C@@H]2O (stereo partly drawn) [fulvestrant]
- PFS (breast cancer; fulvestrant alone): 9.3 months
